Measurements collected from several papers.
RET V804L: Proto-oncogene tyrosine-protein kinase receptor Ret (RET, Homo sapiens, UniProt P07949, V804L)
RET V804M: Proto-oncogene tyrosine-protein kinase receptor Ret (RET, Homo sapiens, UniProt P07949, V804M)
RET M918T: Proto-oncogene tyrosine-protein kinase receptor Ret (RET, Homo sapiens, UniProt P07949, M918T)

Structure (SMILES)	target	assay	setting	remaining binding [%]
CN(CCCC(F)(F)F)c1nccc(-c2cnn3ncccc23)n1	RET V804L	binding	1 µM	100
COc1cnc(Nc2cccc(S(N)(=O)=O)c2)nc1N1CCN(c2ccccc2)CC1	RET V804L	binding, competition with immobilised ligand	1 µM	73
CO[C@@H](C)c1c(Nc2ccc([C@H](N(C)C(=O)C3CCS(=O)(=O)CC3)C(F)(F)F)cc2)cnc2cc(Cl)nn12	RET V804M	cell-free assay, competition with immobilised ligand	1 µM	94
O=C(NCCCN1CCOCC1)c1ccc(Nc2ncc(Cl)c(-c3ccc(Cl)s3)n2)cc1	RET V804L	binding, competition with immobilised ligand	1 µM	13
CCC(=O)N[C@H]1CC[C@@H](C(=O)N(C)c2ccc(-c3nc4ccccc4o3)cc2)C1	RET V804M	cell-free assay, competition with immobilised ligand	1 µM	100
Cc1cnn2ncc(-c3ccnc(N(C)C)n3)c2c1	RET V804L	binding	1 µM	100
c1cncc(-c2cccc(Nc3nccc(NC4CCCCC4)n3)c2)c1	RET V804M	binding, competition with immobilised ligand	10 µM	8.8
O=C(N[C@H]1CCCCC/C=C\C2C[C@@]2(C(=O)O)NC(=O)[C@@H]2C[C@@H](Oc3ccncc3)CN2C1=O)OC1CCCC1 (some centres unmarked)	RET M918T	binding, competition with immobilised ligand	1 µM	96
N[C@H]1CCN(c2nccc(-c3cnn4ncccc34)n2)C1	RET V804M	binding	1 µM	100
C[C@@H](c1ccc(-n2cnc3c(N)ncnc32)cc1)N1CCc2nn(C)c(Cc3ccccc3)c2C1=O	RET M918T	binding, competition with immobilised ligand	0.1 µM	98
O=C(NCC1CCOCC1)c1n[nH]cc1NC(=O)c1c(F)cccc1F	RET V804L	binding, competition with immobilised ligand	1 µM	100
C[C@H]1CCN(c2nccc(-c3cnn4ncccc34)n2)C1	RET M918T	binding	1 µM	100
CN(C)CC#Cc1ccc(OCCCc2sc(N3CCc4cccc(C(=O)Nc5nc6ccccc6s5)c4C3)nc2C(=O)O)c(F)c1	Proto-oncogene tyrosine-protein kinase receptor Ret (RET, Homo sapiens, UniProt P07949)	cell-free assay, competition with immobilised ligand	1 µM	100
O=C(NCCCN1CCOCC1)c1ccc(Nc2nccc(-c3cc4ccccc4s3)n2)cc1	RET M918T	binding, competition with immobilised ligand	1 µM	93
CN(C)c1ncc(F)c(-c2cnn3ncccc23)n1	RET V804M	binding	1 µM	100
CNC(=O)[C@@H]1CC[C@@H](n2c(-c3ccc4cnccc4c3)nc3ccc(C(=O)NCc4cccc(C(N)=O)c4)cc32)C1	RET M918T	binding, competition with immobilised ligand	1 µM	98
Cc1noc([C@H]2C[C@@H](c3ccc(C(F)(F)F)cc3)CN(C(=O)N3CCS(=O)(=O)C3)C2)n1	RET V804L	cell-free assay, competition with immobilised ligand	1 µM	100
O=C(c1ccc(Nc2ncc(Cl)c(-c3ccc(Cl)s3)n2)cc1)N1CCC(N2CCCC2)CC1	RET V804M	binding, competition with immobilised ligand	1 µM	12
COc1cc(-c2cn(C3CCc4c(F)cccc4N(CC(F)(F)F)C3=O)nn2)ccc1-n1cnc(C)c1 (centres unmarked)	RET V804M	cell-free assay, competition with immobilised ligand	1 µM	88
COc1ccnn2ncc(-c3ccnc(N(C)C)n3)c12	RET M918T	binding	1 µM	100
